Measured values from ChEMBL document CHEMBL1140096, “Discovery of novel nitrobenzothiazole inhibitors for Mycobacterium tuberculosis ATP phosphoribosyl transferase (HisG) through virtual screening” (J Med Chem, 2008).
Active and inactive are the calls of the source. The calls are words filed in the database; no cut-off is given here.

Experiments:
[1] = target: T1, ATP phosphoribosyltransferase (Mycobacterium tuberculosis) (UniProt P9WMN1); experiment: Inhibition of Mycobacterium tuberculosis HisG assessed as phosphoribosyl ATP production at 10 uM by spectrophotometry
T1 sequence (whole entry): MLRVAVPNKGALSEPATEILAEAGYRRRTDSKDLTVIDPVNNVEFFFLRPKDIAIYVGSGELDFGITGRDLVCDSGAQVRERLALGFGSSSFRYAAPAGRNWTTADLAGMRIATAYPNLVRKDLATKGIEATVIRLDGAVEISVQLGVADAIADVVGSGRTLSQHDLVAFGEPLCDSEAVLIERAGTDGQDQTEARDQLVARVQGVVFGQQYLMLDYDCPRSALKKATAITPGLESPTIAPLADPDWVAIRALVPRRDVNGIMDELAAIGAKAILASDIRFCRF

[2] = target: T2, ATP phosphoribosyltransferase (Mycobacterium tuberculosis, UniProt P9WMN1); experiment: Inhibition of Mycobacterium tuberculosis HisG assessed as phosphoribosyl ATP production by spectrophotometry
T2 sequence (P9WMN1 whole entry): T1 sequence (whole entry)

[3] = Inhibition of Escherichia coli HisG
[4] = target: T1, ATP phosphoribosyltransferase (Mycobacterium tuberculosis); experiment: Inhibition of Mycobacterium tuberculosis HisG assessed as phosphoribosyl ATP production at 1 uM by spectrophotometry
[5] = tested on: Mycolicibacterium smegmatis; experiment: Antimycobacterial activity against Mycobacterium smegmatis ATCC 700084 at 12 ug/mL; type: functional, organism-based
Procedure, shortened: (§1)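 M. smegmatis ATCC 700084 pre-grown 2 days in 7H9 with 0.2% glucose and 0.05% Tween80, then plated on 7H10 agar (0.2% glycerol) containing compound at 1, 3, 6, 12 or 25 μg/ml. Plates were incubated 4 days at 37 °C and growth was judged by inspection. Controls were no-compound and DMSO plates, plus kanamycin 25 μg/ml.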

[6] = tested on: Mycolicibacterium smegmatis; experiment: Antimycobacterial activity against Mycobacterium smegmatis ATCC 700084 at 25 ug/mL; type: functional; procedure, shortened: as §1

SMILES	inhibition [1] [%]	IC50 [2] [µM]	further results
COc1cc(C2C(C(=O)c3ccc(Cl)cc3)=C(O)C(=O)N2Cc2cccnc2)cc(OC)c1OC (configuration not stated)	20		
COc1ccc(COC(=O)C2=C(C)NC3=C(C(=O)CC(c4cccs4)C3)C2c2cccs2)cc1 (configuration not stated)	50	10	
CCOC(=O)C(=O)Nc1nc2ccc([N+](=O)[O-])cc2s1	39	13.9	
Oc1c(Cl)c(Cl)c(Cl)c(Cl)c1Cl [PENTACHLOROPHENOL]			Ki [3]: 50 µM
O=[N+]([O-])c1ccc(O)c([N+](=O)[O-])c1 [2,4-DINITROPHENOL]			Ki [3]: 50 µM
O=c1oc2ccccc2c(O)c1Cc1c(O)c2ccccc2oc1=O [DICUMAROL]			Ki [3]: 50 µM
O=C(CSc1nnc(-c2ccccc2)c(-c2ccccc2)n1)Cc1nccs1	76	4	Ki [2]: 2 µM; inhibition [4]: 40%
Cc1cc(/N=N/c2ccc(S(=O)(=O)O)cc2)c(N)c(/N=N/c2ccc(S(=O)(=O)O)cc2)c1N	45		
Nc1nc(SCc2ccccc2)c(N)c(SCc2ccccc2)n1	48		
CN(CC(=O)O)c1nc2cc([N+](=O)[O-])ccc2s1	15		
O=[N+]([O-])c1ccc2c(/N=N/c3ccc4ccccc4c3O)c(O)cc(S(=O)(=O)O)c2c1	50	10	
O=[N+]([O-])c1ccc(Nc2cc(Nc3cccc(O)c3)c3nonc3c2[N+](=O)[O-])c(O)c1	46	11.9	Activity [5]: Active; inhibition at 25 µg/mL [6]: 100%
O=C(NNC(=O)c1cc([N+](=O)[O-])cc([N+](=O)[O-])c1Br)Nc1ccccc1	71	5.5	
O=C(CC(NC(=O)c1ccccc1)c1ccccc1)Nc1nc2ccc([N+](=O)[O-])cc2s1 (configuration not stated)	71	6	Ki [2]: 2 µM; inhibition [4]: 35%
